Key:
Mus musculus [1] = assay: Antialzheimer activity in 5XFAD mouse assessed as average plaque volume in somatosensory cortex at 75 ppm administered as rodent chow starting from 1.5 months and measured after 5 months by immunolabeling based confocal microscopic analysis (reference value: 871.142 to 1628.317 microm3); type: functional; settings: route po, time 3.5 months, 2555 h
Outline: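 5xFAD mice fed PLX3397 at 75 ppm in AIN-76A chow from 1.5 to 5 months of age; retrosplenial and somatosensory cortex sections stained with Thio-S and immunolabeled for IBA1; confocal imaging, IBA1+ cells and plaques quantified per region; two-tailed independent t-test, n = 4–5 per group, mean ± SEM.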

Mus musculus [2] = assay: Antialzheimer activity in 5XFAD mouse assessed as number of Thio-S positive plaques per FOV in somatosensory cortex at 1200 ppm administered as rodent chow starting from 1.5 months and measured after 7 months by Thio-S staining based confocal microscopic analysis (reference value: 22 to 106); type: functional; settings: route po, time 5.5 months, 4015 h
[3] = target: Tyrosine-protein kinase ITK/TSK (Homo sapiens, UniProt Q08881); assay: Inhibition of ITK (unknown origin)
Tyrosine-protein kinase ITK/TSK, sequence (Q08881 whole entry): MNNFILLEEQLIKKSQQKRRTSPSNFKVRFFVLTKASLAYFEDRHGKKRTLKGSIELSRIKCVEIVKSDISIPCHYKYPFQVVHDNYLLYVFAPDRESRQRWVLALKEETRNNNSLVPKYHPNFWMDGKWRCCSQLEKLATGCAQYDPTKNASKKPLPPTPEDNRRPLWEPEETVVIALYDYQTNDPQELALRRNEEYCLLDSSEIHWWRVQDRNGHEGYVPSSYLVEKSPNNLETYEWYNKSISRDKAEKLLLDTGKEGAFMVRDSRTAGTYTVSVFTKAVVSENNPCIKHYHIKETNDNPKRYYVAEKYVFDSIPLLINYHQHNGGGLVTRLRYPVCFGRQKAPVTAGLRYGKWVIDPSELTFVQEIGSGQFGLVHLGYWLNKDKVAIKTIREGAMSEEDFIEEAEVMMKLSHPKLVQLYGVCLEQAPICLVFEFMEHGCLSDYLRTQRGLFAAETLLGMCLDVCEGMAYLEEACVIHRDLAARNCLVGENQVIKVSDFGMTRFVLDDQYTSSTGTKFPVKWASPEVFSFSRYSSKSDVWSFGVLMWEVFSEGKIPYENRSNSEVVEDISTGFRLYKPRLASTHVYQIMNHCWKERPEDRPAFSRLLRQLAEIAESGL

[4] = target: Serine/threonine-protein kinase D2 (Homo sapiens, UniProt Q9BZL6); assay: Inhibition of PRKD2 (unknown origin)
[5] = target: Serine/threonine-protein kinase pim-2 (Homo sapiens, UniProt Q9P1W9); assay: Inhibition of PIM2 (unknown origin)
Serine/threonine-protein kinase pim-2, sequence (Q9P1W9 whole entry): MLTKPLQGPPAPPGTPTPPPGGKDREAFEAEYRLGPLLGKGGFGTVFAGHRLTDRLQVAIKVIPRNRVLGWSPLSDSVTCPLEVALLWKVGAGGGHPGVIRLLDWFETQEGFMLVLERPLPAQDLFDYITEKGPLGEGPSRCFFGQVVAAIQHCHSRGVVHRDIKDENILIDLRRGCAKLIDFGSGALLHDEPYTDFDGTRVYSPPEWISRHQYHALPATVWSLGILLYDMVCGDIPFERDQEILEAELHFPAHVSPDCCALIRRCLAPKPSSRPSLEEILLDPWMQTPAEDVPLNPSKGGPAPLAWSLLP

[6] = target: Casein kinase II subunit alpha' (Homo sapiens, UniProt P19784); assay: Inhibition of CSNK2A2 (unknown origin)
Casein kinase II subunit alpha', sequence (P19784 whole entry): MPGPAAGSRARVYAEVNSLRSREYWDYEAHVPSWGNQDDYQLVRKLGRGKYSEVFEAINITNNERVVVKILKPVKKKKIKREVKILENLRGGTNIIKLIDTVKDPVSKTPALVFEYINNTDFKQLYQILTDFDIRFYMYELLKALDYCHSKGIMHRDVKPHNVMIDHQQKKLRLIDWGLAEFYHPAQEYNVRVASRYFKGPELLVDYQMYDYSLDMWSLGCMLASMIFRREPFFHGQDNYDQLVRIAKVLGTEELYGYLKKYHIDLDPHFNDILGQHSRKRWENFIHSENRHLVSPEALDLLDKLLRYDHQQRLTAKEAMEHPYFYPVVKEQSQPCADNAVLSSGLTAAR

Mus musculus [7] = assay: Antialzheimer activity in 5XFAD mouse assessed as number of Iba positive cells per FOV in microglia at 1200 ppm administered as rodent chow for 5 days by DAPI staining based immunolabeling analysis (reference value: 119 to 154); type: functional; settings: route po, time 5 day
[8] = Effect on Hexb gene expression in 5XFAD mouse cortex at 1200 ppm administered as rodent chow starting from 1.5 months and measured after 7 months by RNA-Seq analysis (reference value: 70.260 to 103.252 RPKM); type: functional; settings: route po, time 5.5 months, 4015 h
[9] = target: Rho-associated protein kinase 1 (Homo sapiens, UniProt Q13464); assay: Inhibition of ROCK1 (unknown origin)
[10] = Effect on Hexb gene expression in 5XFAD mouse hippocampus at 1200 ppm administered as rodent chow starting from 1.5 months and measured after 7 months by RNA-Seq analysis (reference value: 90.736 to 123.2 RPKM); type: functional; settings: route po, time 5.5 months, 4015 h
Mus musculus [11] = assay: Antialzheimer activity in 5XFAD mouse assessed as number of GFAP positive cells per FOV at 1200 ppm administered as rodent chow starting from 1.5 months to 4 months followed by compound removal and measured after 1 month by immunolabeling based confocal microscopic analysis (reference value: 20 to 71); type: functional; settings: route po, time 2.5 months, 1825 h
[12] = target: Casein kinase I isoform gamma-3 (Homo sapiens, UniProt Q9Y6M4); assay: Inhibition of CSNK1G3 (unknown origin)
Casein kinase I isoform gamma-3, sequence (Q9Y6M4 whole entry, canonical isoform): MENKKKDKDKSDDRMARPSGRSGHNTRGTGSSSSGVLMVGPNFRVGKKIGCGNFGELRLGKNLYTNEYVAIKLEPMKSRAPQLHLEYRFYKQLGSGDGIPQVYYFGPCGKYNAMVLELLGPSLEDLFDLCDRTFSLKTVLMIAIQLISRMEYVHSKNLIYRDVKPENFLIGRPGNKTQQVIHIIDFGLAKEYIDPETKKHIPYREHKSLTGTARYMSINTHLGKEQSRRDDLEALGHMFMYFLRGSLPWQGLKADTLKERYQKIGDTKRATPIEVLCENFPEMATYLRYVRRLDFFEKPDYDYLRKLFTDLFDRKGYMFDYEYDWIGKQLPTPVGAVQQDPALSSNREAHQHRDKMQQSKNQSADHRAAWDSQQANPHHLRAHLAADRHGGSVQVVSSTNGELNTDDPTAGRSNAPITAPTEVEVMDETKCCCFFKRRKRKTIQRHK

[13] = target: G protein-coupled receptor kinase 3 (Homo sapiens, UniProt P35626); assay: Inhibition of ADRBK2 (unknown origin)
G protein-coupled receptor kinase 3, sequence (P35626 whole entry): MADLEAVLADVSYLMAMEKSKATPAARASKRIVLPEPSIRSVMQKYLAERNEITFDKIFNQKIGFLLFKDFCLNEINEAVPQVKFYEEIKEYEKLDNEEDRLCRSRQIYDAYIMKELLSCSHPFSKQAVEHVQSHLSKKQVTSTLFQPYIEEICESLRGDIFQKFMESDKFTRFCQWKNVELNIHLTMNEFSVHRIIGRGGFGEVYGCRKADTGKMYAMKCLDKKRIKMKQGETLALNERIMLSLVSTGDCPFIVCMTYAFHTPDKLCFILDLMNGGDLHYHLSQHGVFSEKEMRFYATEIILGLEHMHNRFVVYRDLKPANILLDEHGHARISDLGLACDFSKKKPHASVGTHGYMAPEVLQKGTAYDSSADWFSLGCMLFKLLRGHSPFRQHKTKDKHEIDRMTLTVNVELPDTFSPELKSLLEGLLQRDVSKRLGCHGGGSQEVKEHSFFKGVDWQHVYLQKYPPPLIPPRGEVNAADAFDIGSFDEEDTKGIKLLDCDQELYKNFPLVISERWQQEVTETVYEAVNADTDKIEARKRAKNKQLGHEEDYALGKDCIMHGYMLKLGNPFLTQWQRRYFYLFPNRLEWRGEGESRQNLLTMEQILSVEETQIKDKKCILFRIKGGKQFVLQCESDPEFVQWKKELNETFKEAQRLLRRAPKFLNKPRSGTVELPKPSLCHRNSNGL

Mus musculus [14] = assay: Antialzheimer activity in 5XFAD mouse assessed as average diameter of claudin-5 blood vessels in Thio-S positive retro spinal cortex at 1200 ppm administered as rodent chow starting from 1.5 months and measured after 4 months by immunolabeling analysis; type: functional; settings: route po, time 2.5 months, 1825 h
[15] = target: Phosphatidylinositol 3-kinase catalytic subunit type 3 (Homo sapiens, UniProt Q8NEB9); assay: Inhibition of PIK3C3 (unknown origin)
Mus musculus [16] = assay: Effect on circulating leukocytes in wildtype mouse assessed as percentage of CD45+/PI- cells expressing CD8 at 1200 ppm administered as rodent chow for 10 to 24 weeks (reference value: 5.56 to 11.8 %); type: functional; settings: route po, time 10-24 weeks
[17] = Effect on Cx3cr1 gene expression in wild type mouse thalamus at 1200 ppm administered as rodent chow starting from 1.5 months and measured after 7 months by RNA-Seq analysis (reference value: 10.263 to 12.137 RPKM); type: functional; settings: route po, time 5.5 months, 4015 h
[18] = target: Ribosomal protein S6 kinase alpha-3 (Homo sapiens, UniProt P51812); assay: Inhibition of RPS6KA3 (unknown origin)
Ribosomal protein S6 kinase alpha-3, sequence (P51812 whole entry): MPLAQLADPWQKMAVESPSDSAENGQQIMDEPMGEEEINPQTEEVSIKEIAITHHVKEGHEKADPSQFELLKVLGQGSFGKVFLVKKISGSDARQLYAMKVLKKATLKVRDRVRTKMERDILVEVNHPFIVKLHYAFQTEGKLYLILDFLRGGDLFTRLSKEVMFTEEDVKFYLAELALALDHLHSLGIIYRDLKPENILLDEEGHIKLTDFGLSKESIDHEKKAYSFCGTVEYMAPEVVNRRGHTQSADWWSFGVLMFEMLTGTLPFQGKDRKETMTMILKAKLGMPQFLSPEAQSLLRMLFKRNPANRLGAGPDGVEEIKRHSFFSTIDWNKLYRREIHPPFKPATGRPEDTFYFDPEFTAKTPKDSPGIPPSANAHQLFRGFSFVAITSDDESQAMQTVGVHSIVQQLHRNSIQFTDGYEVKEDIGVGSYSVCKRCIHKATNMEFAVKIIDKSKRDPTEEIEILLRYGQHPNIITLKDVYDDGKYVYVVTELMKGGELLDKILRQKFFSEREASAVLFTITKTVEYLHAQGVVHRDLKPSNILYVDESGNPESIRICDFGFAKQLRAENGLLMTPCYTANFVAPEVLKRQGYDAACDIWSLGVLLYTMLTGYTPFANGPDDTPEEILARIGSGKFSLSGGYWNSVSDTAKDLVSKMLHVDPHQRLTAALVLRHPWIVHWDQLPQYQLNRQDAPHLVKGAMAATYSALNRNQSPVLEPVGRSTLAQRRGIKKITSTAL

[19] = Effect on Pcdhac1 gene expression in wildtype mouse hippocampus assessed as percent change in Reads Per kilo base per Million mapped reads at 1200 ppm administered as rodent chow starting from 1.5 months and measured after 7 months by RNA-Seq analysis (reference value: 88.246 to 122.665 %); type: functional; settings: route po, time 5.5 months, 4015 h
[20] = target: MAP kinase-activated protein kinase 2 (Homo sapiens, UniProt P49137); assay: Inhibition of MAPKAPK2 (unknown origin)
Mus musculus [21] = assay: Effect on APP processing pathway in 5XFAD mouse assessed as PEN2 protein signal intensity in cortex at 1200 ppm administered as rodent starting from 1.5 months and measured after 7 months (reference value: 13.636 to 217.511 %); type: functional; settings: route po, time 5.5 months, 4015 h
[22] = Effect on Spi1 gene expression in 5XFAD mouse hippocampus at 1200 ppm administered as rodent chow starting from 1.5 months and measured after 7 months by RNA-Seq analysis (reference value: 2.582 to 3.674 RPKM); type: functional; settings: route po, time 5.5 months, 4015 h
Mus musculus [23] = assay: Antialzheimer activity in 5XFAD mouse assessed as number of Thio-S positive plaques per FOV in thalamus at 1200 ppm administered as rodent chow starting from 1.5 months and measured after 7 months by Thio-S staining based confocal microscopic analysis (reference value: 97 to 282); type: functional; settings: route po, time 5.5 months, 4015 h
[24] = target: Proto-oncogene tyrosine-protein kinase receptor Ret (Homo sapiens, UniProt P07949); assay: Inhibition of RET (unknown origin)
[25] = target: Death-associated protein kinase 3 (Homo sapiens, UniProt O43293); assay: Inhibition of DAPK3 (unknown origin)
Death-associated protein kinase 3, sequence (O43293 whole entry): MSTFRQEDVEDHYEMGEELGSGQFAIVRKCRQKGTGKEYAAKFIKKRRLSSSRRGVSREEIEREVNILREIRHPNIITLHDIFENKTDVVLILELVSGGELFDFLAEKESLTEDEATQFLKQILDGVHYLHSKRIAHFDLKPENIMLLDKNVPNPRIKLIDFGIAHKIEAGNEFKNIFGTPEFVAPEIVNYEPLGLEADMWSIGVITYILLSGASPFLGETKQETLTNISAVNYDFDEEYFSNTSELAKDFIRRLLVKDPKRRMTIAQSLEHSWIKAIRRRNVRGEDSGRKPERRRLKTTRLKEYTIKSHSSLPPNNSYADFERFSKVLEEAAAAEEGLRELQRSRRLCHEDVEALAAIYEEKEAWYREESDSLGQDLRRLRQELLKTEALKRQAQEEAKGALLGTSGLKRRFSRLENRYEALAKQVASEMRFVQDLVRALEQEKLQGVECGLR

[26] = Drug concentration in wildtype mouse plasma at 1200 ppm administered as rodent chow for 10 to 24 weeks; type: ADME, cell-free; settings: po, time 10-24 weeks
Outline: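 WT or 5xFAD mice were started at 1.5 months of age on PLX5622 formulated at 1200 ppm in AIN-76A chow, with control chow as comparison. Feeding ran for 10 or 24 weeks. Terminal plasma and brain drug levels were then measured. Groups were sex-balanced and compared by two-tailed independent t-test.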

[27] = Toxicity in wildtype mouse assessed as total number of arm entries at 1200 ppm administered as rodent chow for 10 to 24 weeks by Y-maze test (reference value: 14 to 35); settings: in vivo, po, time 10-24 weeks
Mus musculus [28] = assay: Antialzheimer activity in 5XFAD mouse assessed as ApoE immunoreactivity by measuring ApoE intensity of plaque core in thalamus at 1200 ppm administered as rodent chow starting from 1.5 months and measured after 7 months by immunolabeling based confocal microscopic analysis (reference value: 6.13 to 122.68 a.u.); type: functional; settings: route po, time 5.5 months, 4015 h
[29] = target: Mitogen-activated protein kinase 1 (Homo sapiens, UniProt P28482); assay: Inhibition of MAPK1 (unknown origin)
Mitogen-activated protein kinase 1, sequence (P28482 whole entry): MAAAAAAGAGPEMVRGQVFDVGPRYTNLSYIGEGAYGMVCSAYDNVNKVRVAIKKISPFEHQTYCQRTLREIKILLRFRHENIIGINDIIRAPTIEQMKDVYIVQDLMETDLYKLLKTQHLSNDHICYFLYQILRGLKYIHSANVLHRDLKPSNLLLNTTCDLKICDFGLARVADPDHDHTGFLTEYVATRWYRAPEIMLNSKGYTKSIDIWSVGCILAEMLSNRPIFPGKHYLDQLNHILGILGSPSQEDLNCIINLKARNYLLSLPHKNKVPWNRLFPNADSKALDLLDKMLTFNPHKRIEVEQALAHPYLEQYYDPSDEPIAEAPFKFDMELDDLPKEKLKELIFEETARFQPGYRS

[30] = Effect on Csf1r RPKM gene expression in wild type mouse cortex at 1200 ppm administered as rodent chow starting from 1.5 months and measured after 7 months by RNA-Seq analysis (reference value: 18.302 to 19.220 RPKM); type: functional; settings: route po, time 5.5 months, 4015 h
[31] = AUC (0 to 24 hrs) in 5XFAD mouse plasma at 1200 ppm administered as rodent chow for 180 days; type: ADME, cell-free; settings: route po, time 180 day
[32] = target: Serine/threonine-protein kinase Nek9 (Homo sapiens, UniProt Q8TD19); assay: Inhibition of NEK9 (unknown origin)
Serine/threonine-protein kinase Nek9, sequence (Q8TD19 whole entry): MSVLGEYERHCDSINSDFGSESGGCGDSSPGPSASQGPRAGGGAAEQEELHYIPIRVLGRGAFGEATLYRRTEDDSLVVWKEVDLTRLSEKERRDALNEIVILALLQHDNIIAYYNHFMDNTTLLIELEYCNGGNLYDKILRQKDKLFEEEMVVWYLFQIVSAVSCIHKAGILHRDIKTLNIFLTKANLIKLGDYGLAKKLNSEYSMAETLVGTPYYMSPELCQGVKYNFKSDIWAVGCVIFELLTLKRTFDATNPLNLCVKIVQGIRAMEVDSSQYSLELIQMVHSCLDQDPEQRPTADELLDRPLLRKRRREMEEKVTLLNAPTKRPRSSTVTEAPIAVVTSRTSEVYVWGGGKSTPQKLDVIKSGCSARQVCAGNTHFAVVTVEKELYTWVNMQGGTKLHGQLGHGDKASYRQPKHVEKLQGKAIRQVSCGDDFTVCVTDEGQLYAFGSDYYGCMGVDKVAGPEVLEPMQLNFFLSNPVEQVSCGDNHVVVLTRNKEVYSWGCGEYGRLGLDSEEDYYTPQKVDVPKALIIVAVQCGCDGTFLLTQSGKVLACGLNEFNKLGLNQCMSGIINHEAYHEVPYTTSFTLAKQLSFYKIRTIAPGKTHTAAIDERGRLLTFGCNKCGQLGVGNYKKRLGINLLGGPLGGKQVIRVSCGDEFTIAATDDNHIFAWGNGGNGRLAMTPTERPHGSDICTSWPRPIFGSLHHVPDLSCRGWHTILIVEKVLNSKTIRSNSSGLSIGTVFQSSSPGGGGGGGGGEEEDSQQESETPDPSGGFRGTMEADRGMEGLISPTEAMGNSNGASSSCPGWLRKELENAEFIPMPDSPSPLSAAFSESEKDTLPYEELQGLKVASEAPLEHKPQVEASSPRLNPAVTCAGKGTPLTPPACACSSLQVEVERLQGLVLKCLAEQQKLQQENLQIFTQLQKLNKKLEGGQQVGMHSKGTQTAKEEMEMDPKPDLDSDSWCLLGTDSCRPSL

FC(F)(F)c1ccc(CNc2ccc(Cc3c[nH]c4ncc(Cl)cc34)cn2)cn1 [PEXIDARTINIB]
Activity (Mus musculus [1]): 628.64 um3

COc1ncc(F)cc1CNc1ccc(Cc2c[nH]c3ncc(C)cc23)c(F)n1 [PLX-5622]
Activity (Mus musculus [2]): 2 | IC50 [3]: > 1000 nM | IC50 [4]: > 1000 nM | IC50 [5]: > 1000 nM | IC50 [6]: > 1000 nM | Activity (Mus musculus [7]): 1 | Activity [8]: 11.641 RPKM | IC50 [9]: > 1000 nM | Activity [10]: 16.382 RPKM | Activity (Mus musculus [11]): 10 | IC50 [12]: > 1000 nM | IC50 [13]: > 1000 nM | Activity (Mus musculus [14]): 4.447 um | IC50 [15]: > 1000 nM | Activity (Mus musculus [16]): 6.35% | Activity [17]: 0.026 RPKM | IC50 [18]: > 1000 nM | Activity [19]: 63.951% | IC50 [20]: > 1000 nM | Activity (Mus musculus [21]): 7.565% | Activity [22]: 0.292 RPKM | Activity (Mus musculus [23]): 45 | IC50 [24]: > 1000 nM | IC50 [25]: > 1000 nM | concentration [26]: 17.8 µM | Activity [27]: 14 | Flu intensity (Mus musculus [28]): 0.77 a.u. | IC50 [29]: > 1000 nM | Activity [30]: 0.073 RPKM | AUC at 4320 h [31]: 218 µg·h/mL | IC50 [32]: > 1000 nM
